From ChEMBL document CHEMBL1135831, “Expansion of structure-activity studies of piperidine analogues of 1-[2-(diphenylmethoxy)ethyl]-4-(3-phenylpropyl)piperazine (GBR 12935) compounds by altering substitutions in the N-benzyl moiety and behavioral pharmacology of selected molecules” (J Med Chem, 2002)

Experiments:
[1] = target: Sodium-dependent dopamine transporter (Rattus norvegicus, UniProt P23977); assay: Inhibition of 3[H] WIN-35 428 binding to Dopamine transporter (DAT)
[2] = target: Norepinephrine transporter (Rattus norvegicus, UniProt Q9WTR4); assay: Inhibition of [3H]- […] binding to Norepinephrine transporter
Rattus norvegicus [3] = organism: Rattus norvegicus; assay: Concentration causing 50% Inhibition of [3H]- DA (Dopamine) uptake in rat striatal synaptosomes; type: functional; details: Brain
[4] = target: Sodium-dependent serotonin transporter (Rattus norvegicus, UniProt P31652); assay: Inhibition of [3H]- citalopram binding to Serotonin transporter
[5] = target: Monoamine transporters; Norepininephrine & dopamine (Rattus norvegicus) (UniProt P23977+Q9WTR4); assay: Selectivity ratio against dopamine and norepinephrine transporter binding; type: protein assay
Method in brief: (§1)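 Ratio of radioligand binding values: SERT ([³H]citalopram) or NET ([³H]nisoxetine) over DAT ([³H]WIN 35,428). Binding 0–4 °C, 2 h (DAT, SERT) or 3 h (NET), final Na⁺ 30 mM (DAT, SERT) or 225 mM (NET); each value from three independent experiments in triplicate.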

[6] = target: Monoamine transporters; serotonin & dopamine (Rattus norvegicus) (UniProt P31652+P23977); assay: Relative binding to serotonin and dopamine transporters; type: protein assay; method in brief: as §1
[7] = Selectivity ratio 3[H]DA uptake /DAT binding
Rattus norvegicus [8] = organism: Rattus norvegicus; assay: Inhibition of [3H]- DA (Dopamine) uptake in rat striatal synaptosomes; type: functional; details: Brain

Sodium-dependent serotonin transporter, sequence (P31652 whole entry): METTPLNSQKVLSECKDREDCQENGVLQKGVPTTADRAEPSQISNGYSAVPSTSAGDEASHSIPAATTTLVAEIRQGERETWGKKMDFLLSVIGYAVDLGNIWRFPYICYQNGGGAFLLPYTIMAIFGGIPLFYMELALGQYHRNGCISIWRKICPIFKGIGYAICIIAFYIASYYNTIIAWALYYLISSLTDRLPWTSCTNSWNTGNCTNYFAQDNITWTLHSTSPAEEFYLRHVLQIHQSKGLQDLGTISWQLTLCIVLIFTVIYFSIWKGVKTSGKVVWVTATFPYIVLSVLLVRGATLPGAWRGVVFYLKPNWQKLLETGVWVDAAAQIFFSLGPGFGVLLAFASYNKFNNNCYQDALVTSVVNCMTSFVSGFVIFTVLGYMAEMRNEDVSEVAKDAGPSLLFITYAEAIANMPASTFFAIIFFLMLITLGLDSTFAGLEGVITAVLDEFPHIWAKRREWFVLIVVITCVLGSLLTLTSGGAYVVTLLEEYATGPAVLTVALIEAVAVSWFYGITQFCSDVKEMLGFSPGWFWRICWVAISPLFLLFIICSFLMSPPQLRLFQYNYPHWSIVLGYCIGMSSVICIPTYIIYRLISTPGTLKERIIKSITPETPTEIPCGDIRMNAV
Sodium-dependent dopamine transporter, sequence (P23977 whole entry): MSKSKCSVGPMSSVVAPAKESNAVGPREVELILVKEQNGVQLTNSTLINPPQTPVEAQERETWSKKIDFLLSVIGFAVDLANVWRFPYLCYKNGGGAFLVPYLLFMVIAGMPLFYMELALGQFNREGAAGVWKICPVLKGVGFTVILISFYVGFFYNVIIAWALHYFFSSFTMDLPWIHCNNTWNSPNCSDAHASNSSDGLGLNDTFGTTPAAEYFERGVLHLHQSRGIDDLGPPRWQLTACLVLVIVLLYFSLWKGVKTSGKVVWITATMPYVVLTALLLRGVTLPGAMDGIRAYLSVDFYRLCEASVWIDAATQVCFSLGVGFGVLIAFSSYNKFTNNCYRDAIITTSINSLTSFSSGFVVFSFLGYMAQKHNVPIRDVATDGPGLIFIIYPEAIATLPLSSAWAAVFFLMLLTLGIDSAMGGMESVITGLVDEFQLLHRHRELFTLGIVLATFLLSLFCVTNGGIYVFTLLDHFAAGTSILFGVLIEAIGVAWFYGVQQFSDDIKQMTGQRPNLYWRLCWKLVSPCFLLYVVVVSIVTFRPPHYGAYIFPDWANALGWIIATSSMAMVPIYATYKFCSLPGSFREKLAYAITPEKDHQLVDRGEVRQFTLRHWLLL
Monoamine transporters; serotonin & dopamine (Rattus norvegicus), sequence (P23977 whole entry, looked up): as the sequence (P23977 whole entry) above
Monoamine transporters; serotonin & dopamine (Rattus norvegicus), sequence (P31652 whole entry, looked up): as the sequence (P31652 whole entry) above
Norepinephrine transporter, sequence (Q9WTR4 whole entry): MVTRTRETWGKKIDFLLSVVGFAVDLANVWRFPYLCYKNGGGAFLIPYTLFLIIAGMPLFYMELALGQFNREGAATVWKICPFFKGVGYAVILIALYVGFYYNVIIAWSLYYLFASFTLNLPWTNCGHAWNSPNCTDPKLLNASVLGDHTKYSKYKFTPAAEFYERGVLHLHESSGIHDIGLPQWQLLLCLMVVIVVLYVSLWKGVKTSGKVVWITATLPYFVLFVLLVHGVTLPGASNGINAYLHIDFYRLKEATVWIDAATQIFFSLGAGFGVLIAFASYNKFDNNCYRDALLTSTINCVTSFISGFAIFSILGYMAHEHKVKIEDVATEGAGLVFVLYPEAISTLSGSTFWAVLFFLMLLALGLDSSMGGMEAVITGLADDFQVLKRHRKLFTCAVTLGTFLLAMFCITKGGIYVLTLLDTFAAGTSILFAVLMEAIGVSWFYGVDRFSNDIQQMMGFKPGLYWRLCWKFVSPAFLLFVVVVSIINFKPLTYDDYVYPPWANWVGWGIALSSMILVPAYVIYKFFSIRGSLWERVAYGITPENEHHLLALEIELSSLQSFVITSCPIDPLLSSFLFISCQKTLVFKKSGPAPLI

| SMILES | IC50 [1] | IC50 [2] | IC50 (Rattus norvegicus [3]) | IC50 [4] | Ratio [5] | Ratio [6] | Ratio [7] | IC50 (Rattus norvegicus [8]) |
| --- | --- | --- | --- | --- | --- | --- | --- | --- |
| C=Cc1ccc(CN2CCC(CCOC(c3ccccc3)c3ccccc3)CC2)cc1 | 2.96 nM | 715 nM | 1.08 nM | 1470 nM | 240 | 500 | 0.36 |  |
| CC#Cc1ccc(CN2CCC(CCOC(c3ccccc3)c3ccccc3)CC2)cc1 | 65.1 nM | 1170 nM |  | 2410 nM | 18 | 37 |  |  |
| C=C(C)c1ccc(CN2CCC(CCOC(c3ccccc3)c3ccccc3)CC2)cc1 | 11.6 nM | 832 nM | 3.1 nM | 1030 nM | 72 | 88 | 0.26 |  |
| COc1cccc(CN2CCC(CCOC(c3ccccc3)c3ccccc3)CC2)c1 |  | 472 nM |  | 1080 nM | 24 | 55 | 0.34 | 6.68 nM |
| Oc1cccc(CN2CCC(CCOC(c3ccccc3)c3ccccc3)CC2)c1 |  | 678 nM |  |  | 47 | 69 | 0.72 | 10.4 nM |
| COC(=O)c1ccc(CN2CCC(CCOC(c3ccccc3)c3ccccc3)CC2)cc1 | 8.23 nM |  | 1.94 nM | 924 nM |  | 110 | 0.23 |  |
| C#Cc1ccc(CN2CCC(CCOC(c3ccccc3)c3ccccc3)CC2)cc1 | 4.1 nM | 760 nM | 4.81 nM | 1040 nM | 180 | 250 | 1.2 |  |
| Oc1ccc(CN2CCC(CCOC(c3ccccc3)c3ccccc3)CC2)cc1 | 240 nM | 3340 nM |  | 4330 nM | 14 | 18 |  |  |
| Ic1ccc(CN2CCC(CCOC(c3ccccc3)c3ccccc3)CC2)cc1 |  | 1150 nM | 2.01 nM |  | 1200 | 3040 | 2.1 |  |
